Test results published in ChEMBL document CHEMBL1914423, “New imidazo[2,1-b]thiazole derivatives: synthesis, in vitro anticancer evaluation, and in silico studies” (Eur J Med Chem, 2011).

These compounds were tested on MCF7 (assay: Anticancer activity against human MCF7 cells assessed as cell growth at 10^-5 M after 48 hrs by SRB assay). Settings: MCF7, 48 h, read-out: Activity.
Type: functional
Method in brief: (§1)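 NCI-60 single-dose screen at one concentration. Cells grown in RPMI 1640 with 5% FBS and 2 mM L-glutamine, plated at 5000–40,000 cells/well, and pre-incubated 24 h at 37 °C in 5% CO2 before DMSO-dissolved drug was added. Cells fixed with TCA, SRB-stained, absorbance read at 515 nm. Percent growth calculated against time-zero and untreated control plates.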
In the case of `O=C(NCCNc1nccc(-c2c(-c3cccc(O)c3)nc3sccn23)n1)c1ccccc1`, the growth at 10 µM is reported as 38.1%.

Each compound was assayed on CCRF-CEM (assay: Anticancer activity against human CCRF-CEM cells assessed as cell growth at 10^-5 M after 48 hrs by SRB assay). Settings: read-out: Activity.
Type: functional
Method in brief: as §1
Compound `O=C(NCCNc1nccc(-c2c(-c3cccc(O)c3)nc3sccn23)n1)c1ccccc1` has a growth at 10 µM of 47.3%.

Each compound was assayed on U-251 (assay: Anticancer activity against human U251 cells assessed as cell growth at 10^-5 M after 48 hrs by SRB assay). Settings: U-251, 48 h, read-out: Activity.
Type: functional
Method in brief: (§2)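 NCI-60 single-dose screen: cells in RPMI 1640 with 5% FBS and 2 mM L-glutamine, plated at 5000–40,000 cells/well by doubling time, and preincubated 24 h at 37 °C. Compound given at one concentration from DMSO stock. Cells TCA-fixed and SRB-stained, absorbance at 515 nm. Percent growth relative to time-zero and untreated controls; inhibition % = 100 − growth %.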
`O=C(NCCNc1nccc(-c2c(-c3cccc(O)c3)nc3sccn23)n1)c1ccccc1` gave a growth at 10 µM of 61.9%.

These compounds were tested on Malme-3M (assay: Anticancer activity against human MALME-3M cells assessed as cell growth at 10^-5 M after 48 hrs by SRB assay). Settings: read-out: Activity.
Type: functional
Method in brief: as §1
`O=C(NCCNc1nccc(-c2c(-c3cccc(O)c3)nc3sccn23)n1)c1ccccc1` was tested, and the growth at 10 µM was 9.31%.

What follows are compounds tested on ACHN (assay: Anticancer activity against human ACHN cells assessed as cell growth at 10^-5 M after 48 hrs by SRB assay). Settings: read-out: Activity.
Type: functional
Method in brief: as §1
Work on `O=C(NCCNc1nccc(-c2c(-c3cccc(O)c3)nc3sccn23)n1)c1ccccc1` yielded a growth at 10 µM of 60.5%.

What follows are compounds tested on EKVX (assay: Anticancer activity against human EKVX cells assessed as cell growth at 10^-5 M after 48 hrs by SRB assay). Settings: read-out: Activity.
Type: functional
Method in brief: as §1
`O=C(NCCNc1nccc(-c2c(-c3cccc(O)c3)nc3sccn23)n1)c1ccccc1` gave a growth at 10 µM of 94.2%.

Each compound was assayed on BT-549 (assay: Anticancer activity against human BT549 cells assessed as cell growth at 10^-5 M after 48 hrs by SRB assay). Settings: BT-549, 48 h, read-out: Activity.
Type: functional
Method in brief: as §1
`O=C(NCCNc1nccc(-c2c(-c3cccc(O)c3)nc3sccn23)n1)c1ccccc1` was tested, and the growth at 10 µM was 61.4%.

These compounds were tested on A498 (assay: Anticancer activity against human A498 cells assessed as cell growth at 10^-5 M after 48 hrs by SRB assay). Settings: A498, 48 h, read-out: Activity.
Type: functional
Method in brief: as §1
In the case of `O=C(NCCNc1nccc(-c2c(-c3cccc(O)c3)nc3sccn23)n1)c1ccccc1`, the growth at 10 µM is reported as 48%.

These compounds were tested on NCI-H522 (assay: Anticancer activity against human NCI-H522 cells assessed as cell growth at 10^-5 M after 48 hrs by SRB assay). Settings: NCI-H522, 48 h, read-out: Activity.
Type: functional
`O=C(NCCNc1nccc(-c2c(-c3cccc(O)c3)nc3sccn23)n1)c1ccccc1` gave a growth at 10 µM of 72.7%.

The compounds below were run on 786-0 (assay: Anticancer activity against human 786-0 cells assessed as cell growth at 10^-5 M after 48 hrs by SRB assay). Settings: 786-0, 48 h, read-out: Activity.
Type: functional
Method in brief: as §1
With `O=C(NCCNc1nccc(-c2c(-c3cccc(O)c3)nc3sccn23)n1)c1ccccc1` the growth at 10 µM was 66.5%.

Each compound was assayed on NCI-H226 (assay: Anticancer activity against human NCI-H226 cells assessed as cell growth at 10^-5 M after 48 hrs by SRB assay). Settings: NCI-H226, 48 h, read-out: Activity.
Type: functional
Compound `O=C(NCCNc1nccc(-c2c(-c3cccc(O)c3)nc3sccn23)n1)c1ccccc1` has a growth at 10 µM of 54.5%.

These compounds were tested on SK-MEL-2 (assay: Anticancer activity against human SK-MEL-2 cells assessed as cell growth at 10^-5 M after 48 hrs by SRB assay). Settings: SK-MEL-2, 48 h, read-out: Activity.
Type: functional
`O=C(NCCNc1nccc(-c2c(-c3cccc(O)c3)nc3sccn23)n1)c1ccccc1` gave a growth at 10 µM of 45.5%.

The compounds below were run on SF-268 (assay: Anticancer activity against human SF268 cells assessed as cell growth at 10^-5 M after 48 hrs by SRB assay). Settings: SF-268, 48 h, read-out: Activity.
Type: functional
`O=C(NCCNc1nccc(-c2c(-c3cccc(O)c3)nc3sccn23)n1)c1ccccc1` gave a growth at 10 µM of 80.7%.

These compounds were tested on RPMI-8226 (assay: Anticancer activity against human RPMI8226 cells assessed as cell growth at 10^-5 M after 48 hrs by SRB assay). Settings: RPMI-8226, 48 h, read-out: Activity.
Type: functional
In the case of `O=C(NCCNc1nccc(-c2c(-c3cccc(O)c3)nc3sccn23)n1)c1ccccc1`, the growth at 10 µM is reported as 76.8%.

These compounds were tested on MDA-MB-231 (assay: Anticancer activity against human MDA-MB-231 cells assessed as cell growth at 10^-5 M after 48 hrs by SRB assay). Settings: MDA-MB-231, 48 h, read-out: Activity.
Type: functional
Method in brief: as §1
Work on `O=C(NCCNc1nccc(-c2c(-c3cccc(O)c3)nc3sccn23)n1)c1ccccc1` yielded a growth at 10 µM of 80%.

What follows are compounds tested on SF-539 (assay: Anticancer activity against human SF539 cells assessed as cell growth at 10^-5 M after 48 hrs by SRB assay). Settings: SF-539, 48 h, read-out: Activity.
Type: functional
`O=C(NCCNc1nccc(-c2c(-c3cccc(O)c3)nc3sccn23)n1)c1ccccc1` showed a growth at 10 µM of 73.2%.

These compounds were tested on OVCAR-8 (assay: Anticancer activity against human OVCAR8 cells assessed as cell growth at 10^-5 M after 48 hrs by SRB assay). Settings: OVCAR-8, 48 h, read-out: Activity.
Type: functional
`O=C(NCCNc1nccc(-c2c(-c3cccc(O)c3)nc3sccn23)n1)c1ccccc1` gave a growth at 10 µM of 66.6%.

These compounds were tested on OVCAR-5 (assay: Anticancer activity against human OVCAR5 cells assessed as cell growth at 10^-5 M after 48 hrs by SRB assay). Settings: OVCAR-5, 48 h, read-out: Activity.
Type: functional
Compound `O=C(NCCNc1nccc(-c2c(-c3cccc(O)c3)nc3sccn23)n1)c1ccccc1` has a growth at 10 µM of 90.6%.

What follows are compounds tested on HOP-92 (assay: Anticancer activity against human HOP92 cells assessed as cell growth at 10^-5 M after 48 hrs by SRB assay). Settings: HOP-92, 48 h, read-out: Activity.
Type: functional
Method in brief: as §1
Compound `O=C(NCCNc1nccc(-c2c(-c3cccc(O)c3)nc3sccn23)n1)c1ccccc1` has a growth at 10 µM of 58.6%.

Each compound was assayed on UO-31 (assay: Anticancer activity against human UO31 cells assessed as cell growth at 10^-5 M after 48 hrs by SRB assay). Settings: UO-31, 48 h, read-out: Activity.
Type: functional
Method in brief: as §2
With `O=C(NCCNc1nccc(-c2c(-c3cccc(O)c3)nc3sccn23)n1)c1ccccc1` the growth at 10 µM was 87.7%.

The compounds below were run on NCI-H322M (assay: Anticancer activity against human NCI-H322M cells assessed as cell growth at 10^-5 M after 48 hrs by SRB assay). Settings: read-out: Activity.
Type: functional
Work on `O=C(NCCNc1nccc(-c2c(-c3cccc(O)c3)nc3sccn23)n1)c1ccccc1` yielded a growth at 10 µM of 101%.

Each compound was assayed on OVCAR-3 (assay: Anticancer activity against human OVCAR3 cells assessed as cell growth at 10^-5 M after 48 hrs by SRB assay). Settings: OVCAR-3, 48 h, read-out: Activity.
Type: functional
`O=C(NCCNc1nccc(-c2c(-c3cccc(O)c3)nc3sccn23)n1)c1ccccc1` was tested, and the growth at 10 µM was 92.3%.

These compounds were tested on KM12 (assay: Anticancer activity against human KM12 cells assessed as cell growth at 10^-5 M after 48 hrs by SRB assay). Settings: KM12, 48 h, read-out: Activity.
Type: functional
Method in brief: as §1
With `O=C(NCCNc1nccc(-c2c(-c3cccc(O)c3)nc3sccn23)n1)c1ccccc1` the growth at 10 µM was 75.9%.

What follows are compounds tested on SNB-75 (assay: Anticancer activity against human SNB75 cells assessed as cell growth at 10^-5 M after 48 hrs by SRB assay). Settings: SNB-75, 48 h, read-out: Activity.
Type: functional
Method in brief: as §2
`O=C(NCCNc1nccc(-c2c(-c3cccc(O)c3)nc3sccn23)n1)c1ccccc1` was tested, and the growth at 10 µM was 54.4%.

Each compound was assayed on DU-145 (assay: Anticancer activity against human DU145 cells assessed as cell growth at 10^-5 M after 48 hrs by SRB assay). Settings: DU-145, 48 h, read-out: Activity.
Type: functional
Method in brief: as §1
Work on `O=C(NCCNc1nccc(-c2c(-c3cccc(O)c3)nc3sccn23)n1)c1ccccc1` yielded a growth at 10 µM of 90.5%.

The compounds below were run on LOX IMVI (assay: Anticancer activity against human LOXIMVI cells assessed as cell growth at 10^-5 M after 48 hrs by SRB assay). Settings: read-out: Activity.
Type: functional
Method in brief: as §1
In the case of `O=C(NCCNc1nccc(-c2c(-c3cccc(O)c3)nc3sccn23)n1)c1ccccc1`, the growth at 10 µM is reported as 23.2%.

What follows are compounds tested on HOP-62 (assay: Anticancer activity against human HOP62 cells assessed as cell growth at 10^-5 M after 48 hrs by SRB assay). Settings: HOP-62, 48 h, read-out: Activity.
Type: functional
Method in brief: as §1
Compound `O=C(NCCNc1nccc(-c2c(-c3cccc(O)c3)nc3sccn23)n1)c1ccccc1` has a growth at 10 µM of 119%.

The compounds below were run on T47D (assay: Anticancer activity against human T47D cells assessed as cell growth at 10^-5 M after 48 hrs by SRB assay). Settings: read-out: Activity.
Type: functional
Method in brief: as §2
With `O=C(NCCNc1nccc(-c2c(-c3cccc(O)c3)nc3sccn23)n1)c1ccccc1` the growth at 10 µM was 58.6%.

Each compound was assayed on HCT-116 (assay: Anticancer activity against human HCT116 cells assessed as cell growth at 10^-5 M after 48 hrs by SRB assay). Settings: HCT-116, 48 h, read-out: Activity.
Type: functional
Method in brief: as §1
`O=C(NCCNc1nccc(-c2c(-c3cccc(O)c3)nc3sccn23)n1)c1ccccc1` showed a growth at 10 µM of 42.5%.

These compounds were tested on HT-29 (assay: Anticancer activity against human HT-29 cells assessed as cell growth at 10^-5 M after 48 hrs by SRB assay). Settings: HT-29, 48 h, read-out: Activity.
Type: functional
Method in brief: as §1
With `O=C(NCCNc1nccc(-c2c(-c3cccc(O)c3)nc3sccn23)n1)c1ccccc1` the growth at 10 µM was 65.4%.

The compounds below were run on NCI-H23 (assay: Anticancer activity against human NCI-H23 cells assessed as cell growth at 10^-5 M after 48 hrs by SRB assay). Settings: NCI-H23, 48 h, read-out: Activity.
Type: functional
For `O=C(NCCNc1nccc(-c2c(-c3cccc(O)c3)nc3sccn23)n1)c1ccccc1`, the growth at 10 µM was 82.6%.

Each compound was assayed on HCT-15 (assay: Anticancer activity against human HCT15 cells assessed as cell growth at 10^-5 M after 48 hrs by SRB assay). Settings: HCT-15, 48 h, read-out: Activity.
Type: functional
Method in brief: as §1
For `O=C(NCCNc1nccc(-c2c(-c3cccc(O)c3)nc3sccn23)n1)c1ccccc1`, the growth at 10 µM was 88.4%.

Each compound was assayed on SK-OV-3 (assay: Anticancer activity against human SKOV3 cells assessed as cell growth at 10^-5 M after 48 hrs by SRB assay). Settings: SK-OV-3, 48 h, read-out: Activity.
Type: functional
`O=C(NCCNc1nccc(-c2c(-c3cccc(O)c3)nc3sccn23)n1)c1ccccc1` was tested, and the growth at 10 µM was 65.1%.
